These results are taken from the EternaBench riboswitch data.

As usually defined, the apparent Kd is a dissociation constant that holds for the conditions of the assay.

The test system of this series is MS2 coat protein. As to the kind of experiment: apparent Kd, MS2 coat protein; higher = weaker binding; RNA-MaP array; FMN 200 µM where present. In outline:
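Apparent Kd: the median of filtered binding-curve fits from single clusters. Designs were transcribed on Illumina sequencing-chip clusters by stalled E. coli RNA polymerase and titrated with SNAP-549-labelled MS2 coat protein from 0.7 or 1.5 nM, doubling to 3 µM, in 100 mM Tris-HCl pH 7.5, 80 mM KCl, 4 mM MgCl2, BSA, DTT, yeast tRNA and Tween-20. Each series ran without and then with constant ligand, and green signal was normalised to red-channel RNA signal and control-cluster median Fmax.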

[1] abbreviates: designed as: OFF switch for flavin mononucleotide, no ligand.
The mark [2] stands for this setting: ligand present: flavin mononucleotide, designed as: OFF switch for flavin mononucleotide.
[3] abbreviates: designed as: ON switch for flavin mononucleotide, no ligand.
Setting [4] is: ligand present: flavin mononucleotide, designed as: ON switch for flavin mononucleotide.

Regarding “GUGAAACAUGAGGAUCACCCAUGUGAGGAUAUGUUUUAGUACUGCAGACAGUACAUCUAUAGAAGGCACAAUGG”, the “apparent Kd” value under setting [1] worked out at 38.9 nM and the “apparent Kd” value under setting [2] stood at 70.7 nM.
Taken in the same sequence, the figures for “CGCUAGUCAGGAUAUACGCACAUGUCACCAGACGUGAAGGGACAUGAGGAUCACCCAUGUAGAAGGGACUAGCA” were 87.9 nM and 203 nM.
As for “GAGUGACGAUUAGGAUAUAUAGUGAUAAUGAUAAUAGAAGGAAUUGACAUGAGGAUCACCCAUGUAGGACUAAUCCAGAGAGAG”, the “apparent Kd” value reads like this: under setting [3], 64.2 nM; under setting [4], 62.2 nM.
Regarding “UUCGUGCAGCUUUGCUGUACGCGUACAUGAGGAUCACCCAUGUAGGAUAUGGUAGGCAUUGCUUACUAGAAGGAUAGUGUGAUC”, the “apparent Kd” value under setting [1] stood at 124 nM and the “apparent Kd” value under setting [2] is 32.2 nM.
On to “GUUACAUGAGGAUCACCCAUGUAUGUGUGGGAGUAAGUGUCUUAGGAUAUCUAUGAUUUAAUUGAAGAGAAGGAAGAUUGUUGU”, for which the “apparent Kd” value is, setting by setting: under setting [3], 116 nM; under setting [4], 122 nM.
For the sequence “ACCUCACAUGAGGAUCACCCAUGUUAGGAUAUCUCGAUGCUCCGCGGGCGGGAGCAUCAGAGAAGGAACGUGCA”, the “apparent Kd” value is, setting by setting: under setting [1], 20.1 nM; under setting [2], 21.8 nM.
For “CCACGUCUCAUUAACAUGAGGAUCACCCAUGUCAAAAGACAUGAGGAUAUGGAUCCUAAUUGGAUCCAGAAGGCAUGGACGUGG”, the “apparent Kd” value stood at 516 nM under setting [3] and 59.4 nM under setting [4].
With “GACGAAUAGCUAGGAUAUCGUAAAUCAUUGGUAGUCUCUAUUCACAUGAGGAUCACCCAUGUAAUCGAGAAGGAGCACUCGUUC”, the “apparent Kd” value under setting [1] was found to be 80.4 nM and the “apparent Kd” value under setting [2] came to 240 nM.
Taken in the same sequence, the figures for “UUAUUUUUACAGAAGGUUUAAUAAUAUAUAUGAGAAGGAUAUGUAACAUGAGGAUCACCCAUGUUUCAUCUAUAUGAGGAUCAU” were 6.69 nM and 6.32 nM.
As for “GCGUAUAUAUGAUUUAUAAAACAGUCAGAAGGUGAGAAGACGACAUGAGGAUCACCCAUGUUAUUCAAGGAUAUGAUAAUGCGC”, the “apparent Kd” value was 13.1 nM under setting [3] and 7.74 nM under setting [4].
Consider “GUUUAGUGAGGAUAUGCGGCAUCGAUCGAGCGCGGUCGGCUACAGAAGGCACAUGAGGAUCACCCAUGUUUCUC”, for which the “apparent Kd” value is, setting by setting: under setting [1], 41 nM; under setting [2], 278 nM.
“GCCUGCCGUGGCACGGUAGCACCGGAGGAUAUCCGCGUCGGUCAUGACAUGAGGAUCACCCAUGUGGAGAAGGCUGGUUUGUCC”: the “apparent Kd” value stood at 10.8 nM under setting [1] and 21.2 nM under setting [2].
Taken in the same sequence, the figures for “AGAAACUAGGAGAAGGACAUAUGACCAAGACGAAACAUGAGGAUCACCCAUGUAGGAUAUCCUAGUUUCAGGAUCGUGAGAUCA” were 5.47 nM and 7.97 nM.
Taken in the same sequence, the figures for “GUAGAGUAAGGAUAUGGAGAAUAGGAUAGAAUGGUUAGAAUCUAGAAGGUACAUGAGGAUCACCCAUGUAAUGU” were 21.7 nM and 20.8 nM.
For “AGCCUGCUGCGAGGAUAUCAACUAAAGGGUCCGAUUUCCGAGCGGAACAUGAGGAUCACCCAUGUUGAGAAGGCGCGAGUAUAG”, in that order: 25.6 nM and 182 nM.
“CGCUAUUACAUGAGGAUCACCCAUGUAUAUAUUGUAUUUUCGUAGGAUAUGCAGAAGAUUAAAGUGCAGAAGGACGUAAUAGCG”: the “apparent Kd” value by setting is: under setting [3], 29.1 nM; under setting [4], 7.48 nM.
For “GCAGCAAUCUAAUACAUGAGGAUCACCCAUGUCGAGAGAUAUGAGGAUAUGCAUCUGAAGAAGAUGCAGAAGGCAUUGUGCUGC”, in that order: 10.7 nM and 6.48 nM.
For the sequence “UAAGCGCAGGAGAAGGGCACUGGACGCUCGCUACAUGAGGAUCACCCAUGUGCAGGAUAUCCGGCGCCACCCGCAAACUCGGUG”, the “apparent Kd” value is, setting by setting: under setting [1], 15.8 nM; under setting [2], 72.1 nM.
“CCAAGAAUAGGAUAUACACCGUGUCAGCUUUUAUAUAUCGCACAUGAGGAUCACCCAUGUAGAAGGGUUCUCUC”: the “apparent Kd” value under setting [1] is 676 nM and the “apparent Kd” value under setting [2] came to 564 nM.
In the case of “CUGAAGAUAUCAGGAUAUCUAUUUCCUACAUGAGGAUCACCCAUGUAGGUGAUCAGCCAAGUAAAGGAGAAGGGAUAUCUUUAG”, the “apparent Kd” value is 32.3 nM under setting [3] and 9.78 nM under setting [4].
For the sequence “UGUUGUAUUACAGGAUAUCUAGUAUUUAUAUUUAGAGAAGGGUAUUCACAUGAGGAUCACCCAUGUAUAUACGAGGAAGUUGUG”, the “apparent Kd” value runs as follows: under setting [3], 46.3 nM; under setting [4], 49.2 nM.
Turning to “GGUGGACAUGAGGAUCACCCAUGUGAGGAUAUCGGCUGGCUAGUGGCUGACGGCUGCUCGAGAAGGCGCAUUGU”, the “apparent Kd” value by setting is: under setting [1], 78.3 nM; under setting [2], 107 nM.
As to “UCGGCGCGAGGAUAUACGUUUGCGCGUUUUCGUUUUUGCGUACAUGAGGAUCACCCAUGUAGAAGGCGCGCCGC”, the “apparent Kd” value reads like this: under setting [1], 12.8 nM; under setting [2], 18 nM.
For “AUAUAGUCAGGAUAUCGAAGUGAGUGUUGGUGGGUAAGGUACGAGAAGGGACAUGAGGAUCACCCAUGUAGGAA”, in that order: 59.7 nM and 44.1 nM.
Taken in the same sequence, the figures for “GAGGACUGUGCAGGAUAUACAUGAGGAUCACCCAUGUAGGUCGGUUCGAAAGUAGAAGGGCACGAUUGUCGAUAGCACGCGUGA” were 97.5 nM and 39.2 nM.
Take “CGAGGUGGAGUGAGGAUAUCGUGUUCGAAAGAACGUGAGAAGGCACAUGAGGAUCACCCAUGUGAUCCUGCUCG”: the “apparent Kd” value runs as follows: under setting [1], 105 nM; under setting [2], 360 nM.
Regarding “GAGCUAUGAGGAUAUGCAUAGAUACGGAUUCGUGUAGUACUACAUGAGGAUCACCCAUGUAGAAGGCGUGGCUG”, the “apparent Kd” value by setting is: under setting [1], 18.5 nM; under setting [2], 20.5 nM.
In the case of “AAAAAACAUGAGGAUCACCCAUGUCAGGAUAUCUGUAUUCAAUCCUCGGAUUGAAUACAGAGAAGGGACAUGGA”, the “apparent Kd” value by setting is: under setting [1], 42 nM; under setting [2], 22.8 nM.
In the case of “CUGUUGUGGUACUGCAUGGCUUGGAGAGAAGGGUGAUUCACAUGAGGAUCACCCAUGUAGGACUUACAGGAUAUUUCCGGGUCU”, the “apparent Kd” value is 62.6 nM under setting [3] and 100 nM under setting [4].
Taken in the same sequence, the figures for “AUAUUCUAGAUAGGAUAUACUGAGGUUGAAUGGGUAGAAGGAUCGUUAGAGUGGACUACAUGAGGAUCACCCAUGUUGUUUAUU” were 48.3 nM and 42.7 nM.
On to “UUGUUACAUGAGGAUCACCCAUGUGAGGAUAUGGUUCGGUACUGUCCUGUCGCGUACUCCAGAAGGCACGUGUU”, for which the “apparent Kd” value reads like this: under setting [1], 30.8 nM; under setting [2], 37.4 nM.
For “CCUUACACCGAGAAGGGCACGUAUUGAAGAGGGUGCCAGGAACAUCACAUGAGGAUCACCCAUGUGCAGGAUAUCGGCAGGAAC”, the “apparent Kd” value came out at 9.78 nM under setting [1] and 22.3 nM under setting [2].
For the sequence “GCCGGUUACACAGGAUAUCCCAUGUCGACGGCGACAUGAGGAUCACCCAUGUCCUGGACGGGUUAGGAGAAGGGUGUAAAAUGC”, the “apparent Kd” value is 110 nM under setting [3] and 51.8 nM under setting [4].
On to “GUGGAGUACGUAGGAUAUGUAGGAUAUUCCUACAUGAGGAUCACCCAUGUAAGCAUGGAAGAAGGACAGAAGGACGUGCUCCAG”, for which the “apparent Kd” value is, setting by setting: under setting [3], 231 nM; under setting [4], 12.1 nM.
“GGUGCGUUUGUGAGGAUAUGCUGGUCCUUGGGUCAGCAGAAGGCACAUGAGGAUCACCCAUGUGGUGUCGUACC”: the “apparent Kd” value runs as follows: under setting [1], 358 nM; under setting [2], 42.9 nM.
In the case of “UGGUACUAGGGAGGAUAUGGGAAGAUACAUGAGGAUCACCCAUGUUUAAGAAUGCCGAGAGGCAACUAGAAGGCCCUAGUAACU”, the “apparent Kd” value by setting is: under setting [3], 461 nM; under setting [4], 20.2 nM.
For “GUGUAGUCAGGAUAUACAUGAGGAUCACCCAUGUGAAUAAGAUAGAAUAAGAUAAAGUGUAGAAGGGAUAGUGU”, the “apparent Kd” value runs as follows: under setting [1], 29.6 nM; under setting [2], 25.7 nM.
In the case of “UUUAAUCGAAACAUGAGGAUCACCCAUGUGUUGUAAUUAACAUAGGAUAUUUGUAUGCUUUUGUAAGAGAAGGAUGAUAAUACU”, the “apparent Kd” value under setting [3] is 21.2 nM and the “apparent Kd” value under setting [4] is 16.1 nM.
In the case of “CGAUCGUGUAGAGGAUAUGUUAAACAUGAGGAUCACCCAUGUAAGGUAGAAAUUUUUAUUAACAUACAGAAGGCUACACGAUCG”, the “apparent Kd” value by setting is: under setting [1], 8.08 nM; under setting [2], 5.66 nM.
Taken in the same sequence, the figures for “CGCUGGUGAGGAUAUGGGUGUGGUUACAUGAGGAUCACCCAUGUGGUGUCGCGCGUGGGUCCAGAAGGCGCGGGUG” were 246 nM and 170 nM.
Regarding “AUUUAGUGCGAGAAGGCGUGGUCACAUGAGGAUCACCCAUGUCAGUACACGAGGAUAUCGAUUCACUGUAUAAACACAAGUGAC”, the “apparent Kd” value reads like this: under setting [3], 53.8 nM; under setting [4], 6.22 nM.
On to “CCUCCGUAUUAGGAUAUCGUCCCGGAAACGGGACGAGAAGGAAUAACAUGAGGAUCACCCAUGUUAACGUGAUG”, for which the “apparent Kd” value under setting [1] came out at 18.8 nM and the “apparent Kd” value under setting [2] worked out at 46.7 nM.
For “ACGUCGAGCCAGAAGGCAACAUGAGGAUCACCCAUGUAGUCCGGCUCGUGUUGAGGAUAUGGCACCCGCGCGGAAGGCGCAGGU”, in that order: 5.12 nM and 6.62 nM.
Turning to “UUGGACGUCGUAGGAUAUGUAGGAUACUCCUACAUGAGGAUCACCCAUGUUGACAUGGAGGACGGACAGAAGGACGGUGUCCAU”, the “apparent Kd” value by setting is: under setting [3], 60.5 nM; under setting [4], 5.72 nM.
As for “GGUGCGUGUAAAGGAUAUAUGUACUGAGAGGACAUAGAAGGUUACAUGAGGAUCACCCAUGUAGGAAGCGAAAGUUAUCACGUG”, the “apparent Kd” value was determined as 11.7 nM under setting [1] and 25.3 nM under setting [2].
As to “GUAGUGUAUGUAGGAUAUGUGAAGGAAACAUUUACAGAAGGACAUGAGGAUCACCCAUGUAUUACAGUCAGCAAUCUGACUGUU”, the “apparent Kd” value is, setting by setting: under setting [1], 23.6 nM; under setting [2], 41.2 nM.
For “UGUCGGAGCAGAGGAUAUUACAUGAGGAUCACCCAUGUAUGAACCAAUUGCUGGAAACAGCAAUGUAAGAAGGCUGCUCCGACA”, in that order: 5.04 nM and 9.44 nM.
As to “CCUUUGUCAGGAUAUCGAAAAGGGAGGCCAAAGGCCUCCGGUGAGAAGGGACAUGAGGAUCACCCAUGUGAAAA”, the “apparent Kd” value reads like this: under setting [1], 77.3 nM; under setting [2], 383 nM.
